Measurements from different studies.
Lines come from different studies, so protocols differ.
Target: Voltage-gated inwardly rectifying potassium channel KCNH2 (KCNH2, Homo sapiens, UniProt Q12809)

Structure (SMILES) | assay | system | conditions | IC50
C=CCn1c(=O)c2cnc(Nc3ccc(N4CCN(C)CC4)cc3)nc2n1-c1ccc2c(n1)[C@@](O)(CC)CC2 | ion current, inhibitor | – | – | > 30 µM
Cc1ccc2c(c1)C(=O)[C@]1(O)CCN(c3ccc4nc(C)ccc4c3)C1=N2 | ion current, inhibitor | – | – | 5.4 µM
NC/C(=C\F)COc1cccc(Cn2c(=S)[nH]c(=O)c3[nH]cnc32)c1 | ion current, inhibitor | – | – | > 100 µM
N=C(CC(O)c1cc2c(F)cc(F)cc2c2cc(C(F)(F)F)ccc12)Nc1ccc(Br)cc1 (centres unmarked) | ligand displacement, FP | – | – | 1.95 µM
CCOC(=O)C1=C(CN2CCC[C@@H]2C(=O)Nc2ccc(B(O)O)cc2)NC(c2nccs2)=N[C@H]1c1ccc(F)cc1Br | ion current, inhibitor, patch clamp | HEK293 | pH 7.4 | 6.54 µM
Cc1ccc(OCC(=O)N[C@@H](Cc2c[nH]c3ccccc23)C(=O)OC(C)C)cc1 | ion current, inhibitor, patch clamp | HEK293 | – | > 50 µM
FC(F)(F)CN1CC(n2cc(Oc3ccn4nc(Cl)cc4n3)cn2)C1 | ion current, inhibitor, patch clamp | – | – | > 30 µM
CC(C)(C)c1sc2ncnc(Oc3c(F)cccc3OC(F)(F)F)c2c1-c1ccc(Cl)cc1 | ion current, inhibitor, patch clamp | – | – | ~28 µM
